Test results reported in the M2OR odorant receptor database.

Experiments:
Conditions in all cases: stereoisomer not certain
OR10A2 (Homo sapiens) = target: T1, OR10A2 (Homo sapiens) (UniProt Q9H208)
T1 sequence (whole entry): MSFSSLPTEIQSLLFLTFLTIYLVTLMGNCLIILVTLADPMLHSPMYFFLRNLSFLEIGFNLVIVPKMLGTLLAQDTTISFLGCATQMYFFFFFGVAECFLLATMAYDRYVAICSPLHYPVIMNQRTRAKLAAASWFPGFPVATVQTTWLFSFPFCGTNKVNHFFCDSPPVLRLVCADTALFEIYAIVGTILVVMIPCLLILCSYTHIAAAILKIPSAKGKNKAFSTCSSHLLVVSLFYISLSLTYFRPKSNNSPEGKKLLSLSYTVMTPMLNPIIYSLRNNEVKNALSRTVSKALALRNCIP
Procedure, shortened: (§1)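 Values were gathered from published papers (main text and supplementary material), with extra details requested from the original authors when needed, and checked for typos and inconsistencies. Each receptor–molecule pair is called responsive (active) if the original authors judged the measured signal statistically different from baseline, and non-responsive (inactive) otherwise. Assay methods varied by source, often transient mammalian cell-line luciferase assays. Recorded details include cell line, G-protein, co-transfected protein and tags.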

OR10A3 (Homo sapiens) = target: T2, OR10A3 (Homo sapiens) (UniProt P58181)
T2 sequence (whole entry): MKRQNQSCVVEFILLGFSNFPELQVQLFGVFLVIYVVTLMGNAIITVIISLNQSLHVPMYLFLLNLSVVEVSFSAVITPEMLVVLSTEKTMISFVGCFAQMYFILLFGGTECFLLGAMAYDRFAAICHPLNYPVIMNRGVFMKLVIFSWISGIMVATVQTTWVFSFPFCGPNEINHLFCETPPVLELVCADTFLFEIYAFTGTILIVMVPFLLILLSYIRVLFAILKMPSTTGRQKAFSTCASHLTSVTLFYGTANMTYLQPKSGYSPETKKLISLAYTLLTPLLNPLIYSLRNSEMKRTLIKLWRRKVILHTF
Procedure, shortened: as §1

OR10A4 (Homo sapiens) = target: T3, OR10A4 (Homo sapiens) (UniProt Q9H209)
T3 sequence (whole entry): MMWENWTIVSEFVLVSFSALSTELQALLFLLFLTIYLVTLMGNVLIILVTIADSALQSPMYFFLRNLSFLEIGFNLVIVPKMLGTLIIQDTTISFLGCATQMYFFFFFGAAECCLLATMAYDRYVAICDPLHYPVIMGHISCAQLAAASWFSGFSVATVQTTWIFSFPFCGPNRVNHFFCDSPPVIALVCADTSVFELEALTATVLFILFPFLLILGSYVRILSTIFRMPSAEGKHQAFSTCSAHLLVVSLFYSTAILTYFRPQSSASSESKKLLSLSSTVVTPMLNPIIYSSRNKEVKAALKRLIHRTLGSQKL
Procedure, shortened: as §1

OR10A5 (Homo sapiens) = target: T4, OR10A5 (Homo sapiens) (UniProt Q9H207)
T4 sequence (whole entry): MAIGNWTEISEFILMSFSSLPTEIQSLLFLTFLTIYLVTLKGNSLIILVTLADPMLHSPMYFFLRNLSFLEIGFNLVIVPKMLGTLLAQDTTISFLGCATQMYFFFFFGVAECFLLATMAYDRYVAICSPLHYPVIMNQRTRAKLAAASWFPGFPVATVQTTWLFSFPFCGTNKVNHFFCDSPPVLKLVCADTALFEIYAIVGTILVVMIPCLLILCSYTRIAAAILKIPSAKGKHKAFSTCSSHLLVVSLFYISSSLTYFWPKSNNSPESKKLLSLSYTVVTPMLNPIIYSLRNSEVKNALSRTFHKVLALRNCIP
Procedure, shortened: as §1

OR10A6 (Homo sapiens) = target: T5, OR10A6 (Homo sapiens) (UniProt Q8NH74)
T5 sequence (whole entry): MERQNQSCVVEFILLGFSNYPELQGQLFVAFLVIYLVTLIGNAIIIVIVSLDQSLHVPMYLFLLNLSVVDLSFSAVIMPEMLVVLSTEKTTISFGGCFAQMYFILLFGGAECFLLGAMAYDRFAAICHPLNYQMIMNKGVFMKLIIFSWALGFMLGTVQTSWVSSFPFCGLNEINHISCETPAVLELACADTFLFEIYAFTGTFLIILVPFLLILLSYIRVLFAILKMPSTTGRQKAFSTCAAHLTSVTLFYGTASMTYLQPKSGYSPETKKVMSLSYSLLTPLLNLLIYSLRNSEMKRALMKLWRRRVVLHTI
Procedure, shortened: as §1

OR10A7 (Homo sapiens) = target: T6, OR10A7 (Homo sapiens) (UniProt Q8NGE5)
T6 sequence (whole entry): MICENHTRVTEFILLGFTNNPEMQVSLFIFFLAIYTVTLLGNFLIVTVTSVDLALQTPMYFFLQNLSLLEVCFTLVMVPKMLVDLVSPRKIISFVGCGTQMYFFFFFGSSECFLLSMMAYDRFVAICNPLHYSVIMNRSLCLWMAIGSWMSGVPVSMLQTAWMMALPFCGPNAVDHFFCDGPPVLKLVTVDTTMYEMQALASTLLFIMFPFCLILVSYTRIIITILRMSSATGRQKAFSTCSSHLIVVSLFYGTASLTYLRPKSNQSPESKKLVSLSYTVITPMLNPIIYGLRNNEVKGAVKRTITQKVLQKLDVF
Procedure, shortened: as §1

OR10AD1 (Homo sapiens) = target: T7, OR10AD1 (Homo sapiens) (UniProt Q8NGE0)
T7 sequence (whole entry): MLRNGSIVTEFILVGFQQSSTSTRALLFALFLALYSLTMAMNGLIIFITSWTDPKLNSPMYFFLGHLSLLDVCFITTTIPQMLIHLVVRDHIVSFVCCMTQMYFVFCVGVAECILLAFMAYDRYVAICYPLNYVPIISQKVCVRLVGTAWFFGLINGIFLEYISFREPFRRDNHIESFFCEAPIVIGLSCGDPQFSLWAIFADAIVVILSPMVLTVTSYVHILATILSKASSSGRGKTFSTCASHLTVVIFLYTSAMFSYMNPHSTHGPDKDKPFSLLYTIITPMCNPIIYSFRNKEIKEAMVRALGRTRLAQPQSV
Procedure, shortened: as §1

OR10AG1 (Homo sapiens) = target: T8, OR10AG1 (Homo sapiens) (UniProt Q8NH19)
T8 sequence (whole entry): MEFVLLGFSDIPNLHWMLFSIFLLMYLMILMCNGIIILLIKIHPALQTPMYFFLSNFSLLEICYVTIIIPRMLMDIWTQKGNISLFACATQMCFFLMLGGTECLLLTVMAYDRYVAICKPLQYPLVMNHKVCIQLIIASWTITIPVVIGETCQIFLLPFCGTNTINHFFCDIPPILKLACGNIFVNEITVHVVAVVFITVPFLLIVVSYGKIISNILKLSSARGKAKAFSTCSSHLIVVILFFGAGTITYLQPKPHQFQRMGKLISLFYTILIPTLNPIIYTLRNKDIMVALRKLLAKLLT
Procedure, shortened: as §1

OR10C1 (Homo sapiens) = target: T9, OR10C1 (Homo sapiens) (UniProt Q96KK4)
T9 sequence (whole entry): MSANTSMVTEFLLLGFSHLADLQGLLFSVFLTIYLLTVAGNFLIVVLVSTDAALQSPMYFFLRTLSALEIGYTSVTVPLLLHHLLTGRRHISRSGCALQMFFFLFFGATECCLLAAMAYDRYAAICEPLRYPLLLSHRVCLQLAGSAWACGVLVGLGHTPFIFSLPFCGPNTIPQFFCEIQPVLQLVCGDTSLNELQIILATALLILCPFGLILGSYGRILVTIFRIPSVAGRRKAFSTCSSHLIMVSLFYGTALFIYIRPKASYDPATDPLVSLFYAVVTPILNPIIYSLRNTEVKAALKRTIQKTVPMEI
Procedure, shortened: as §1

OR10D3 (Homo sapiens) = target: T10, OR10D3 (Homo sapiens) (UniProt Q8NH80)
T10 sequence (whole entry): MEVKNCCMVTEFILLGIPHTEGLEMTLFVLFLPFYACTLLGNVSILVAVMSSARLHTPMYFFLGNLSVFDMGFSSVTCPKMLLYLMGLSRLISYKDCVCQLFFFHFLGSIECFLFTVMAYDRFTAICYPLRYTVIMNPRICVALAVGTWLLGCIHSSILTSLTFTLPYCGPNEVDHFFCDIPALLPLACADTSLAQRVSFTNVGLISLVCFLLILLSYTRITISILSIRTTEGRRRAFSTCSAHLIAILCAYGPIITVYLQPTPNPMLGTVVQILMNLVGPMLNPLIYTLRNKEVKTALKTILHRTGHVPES
Procedure, shortened: as §1

Measured: odorant receptor agonist call

CCCCCC(S)C(C)CO (stereo not given)
inactive: all assays above
